Screening results: PubChem, several laboratories
Hits are enriched below; roughly 1.5% of the tested compounds scored in any of these assays.
PG9 Ab binder: small molecules binding HIV-1 gp120 antibody PG9; TR-FRET gp120-PG9 antibody binding; inhibition, % at 6.7 µM; actives 0.43% (n = 360,000); in the data active = inhibition above about 8.5%
NR2E3 ag-1: agonists of human NR2E3 nuclear receptor. Q9Y5X4. CHO-S Gal4-NCOR/VP16-NR2E3 two-hybrid, luciferase. inhibition of corepressor binding, % at 3.98 µM. actives 0.35% (n = 360,000);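 active = inhibition above the mean of all tested compounds plus 3 SD, cut at about 70% in these data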;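 also: 0% = DMSO with NR2E3 transfected cells and 100% = cells lacking NR2E3 construct; higher means lower luciferase signal from less NR2E3 corepressor binding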
Target sequence (Q9Y5X4 whole entry, looked up, the tested form may be a part): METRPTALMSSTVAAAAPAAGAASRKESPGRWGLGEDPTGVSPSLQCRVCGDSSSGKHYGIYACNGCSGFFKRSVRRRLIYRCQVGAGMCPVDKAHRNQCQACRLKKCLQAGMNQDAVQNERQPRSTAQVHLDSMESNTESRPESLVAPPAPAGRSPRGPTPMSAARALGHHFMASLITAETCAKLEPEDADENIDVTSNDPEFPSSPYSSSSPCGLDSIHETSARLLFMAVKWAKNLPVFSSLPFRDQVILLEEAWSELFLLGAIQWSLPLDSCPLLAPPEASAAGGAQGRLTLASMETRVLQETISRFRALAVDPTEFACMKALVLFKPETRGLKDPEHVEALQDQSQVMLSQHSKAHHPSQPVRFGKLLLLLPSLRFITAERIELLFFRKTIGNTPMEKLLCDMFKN
NR2E3 ag-2: agonists of human nuclear receptor NR2E3; GST-NR2E3/biotin-RetCOR TR-FRET, 1536-well; inhibition of corepressor binding, % at 4.78 µM; actives 0.12% (n = 320,000); AID 2300;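 active = percent inhibition above the cutoff of mean plus 3 SD of all tested compounds, set per screening campaign, cut at about 20% in these data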;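 also: 0% = DMSO wells and 100% = biotin wells as full block of FRET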
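Material: NR2E3–RetCOR corepressor complex | Quantity: 1.35 nM GST-tagged NR2E3 final | Schedule: 5 h at 4 °C | Replication: Singlicate compound wells | Reagent: RetCOR corepressor, biotinylated, 7 nM | Controls: Biotin wells as high control, 0.6% DMSO wells as low control | Signal: TR-FRET, Eu(K)-anti-GST donor, streptavidin-D2 acceptor, ex 340, em 617/671 nm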
NR1D1 modulator: modulators of human Rev-erb alpha DNA binding; P20393; Rev-erbα–FITC-DNA binding, fluorescence polarization, 90 min; activity, % at 10 µM; actives 0.79% (n = 370,000);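 active = activity above about 14%, limit read from the data; passing the limit was not always enough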;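 also: 0% = DMSO wells with 35 nM protein and 100% = DMSO wells with 750 nM protein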
PG9 bind confirm: confirmation of small molecules binding HIV-1 gp120 antibody PG9. actives 90% (n = 1,500). inhibition, % at 6.7 µM. shares compounds with PG9 Ab binder. TR-FRET PG9 antibody binding, biochemical. AID 651571; in the data active = inhibition above about 9%
PGV04 Ab binding: PGV04 control antibody binding, counter-screen | shares compounds with PG9 Ab binder | TR-FRET PGV04 antibody-gp120 binding, biochemical | actives 95% (n = 1,500) | inhibition, % at 6.7 µM; in the data active = inhibition above about 9.5%
PG9 bind DR: PG9 antibody binding, dose response | shares compounds with PG9 Ab binder | TR-FRET PG9 antibody-gp120 binding inhibition | IC50, µM | 95 tested, under 10 active; in the data active = IC50 below about 10 µM
PGV04 binding DR: PGV04 binding, dose response counter-screen | actives 20% (n = 95) | TR-FRET binding to control antibody PGV04 | IC50, µM | shares compounds with PG9 Ab binder
PG126 binding DR: binds control antibody PG126 in PG9 counter-screen; shares compounds with PG9 Ab binder; TR-FRET binding to antibody PG126, counterscreen; IC50, µM; actives 20% (n = 95)
* hit, by the source's call; i = inactive; nt = no result given. Rule as the data show it, unless noted: active = IC50 below about 9 µM; inactive = the rest.

SMILES	PG9 Ab binder	NR2E3 ag-1	NR2E3 ag-2	NR1D1 modulator	PG9 bind confirm	PGV04 Ab binding	others
O=C(O)CCCC(=O)N1CCN(c2nc(-c3ccccc3Cl)c3cc(Br)ccc3n2)CC1	17.0*	-30.5	2.1	-4.2	22.8*	33.5*
O=C(O)c1ccc2c(c1)C(=O)N(c1cccc(C(=O)/C=C/c3ccccc3)c1)C2=O	0.8	-21.3	-0.4	0.5	nt	nt
Cc1ccc(S(=O)(=O)N(C)Cc2cc3cc(C)ccc3[nH]c2=O)cc1	16.8*	-5.8	3.1	8.5	28.1*	44.3*
CCn1c(=O)cc(OCC(=O)Nc2nc(C)cs2)c2ccccc21	13.2*	-14.8	6.0	21.5	30.4*	48.6*
CC(C)=CCC/C(C)=C/CC/C(C)=C/CCC(=O)OC/C=C(\C)CCC=C(C)C	nt	nt	nt	-0.2	nt	nt
CCc1ccccc1NS(=O)(=O)c1ccc2[nH]cc(C(=O)NC3CCCC3)c(=O)c2c1	11.6*	5.0	0.2	12.3	18.6*	19.6*
CCOc1ccc2nc(NCCNC(=O)Nc3cccc(C)c3)c(C#N)cc2c1	9.8*	-6.6	1.4	-0.9	15.2*	32.2*
O=C(O)c1sccc1SCc1ccc(Cl)c(Cl)c1	-0.8	-17.2	0.9	-0.2	nt	nt
O=C(COC(=O)c1cn(-c2ccccc2)nc1-c1ccc(F)cc1)Nc1ncc(Cl)cc1Cl	-0.4	-31.5	0.6	5.4	nt	nt
CCSc1n[nH]c2nc3c(c(=O)n12)C1(CCCC1)Cc1ccccc1-3	1.4	-1.9	1.9	-10.6	nt	nt
COc1cccc2cc(C(=O)Nc3cccnc3N3CCOCC3)c(=O)oc12	9.7*	24.8	-3.1	-4.8	4.0	7.2
Cc1cc(C)c2c(=O)[nH]c(SCC(=O)c3ccc(C(C)C)cc3)nc2n1	32.0*	12.8	0.1	-3.6	59.4*	75.8*
COC1=CC(=O)C[C@@H](C)C12Oc1c(Cl)c(OC)cc(OC)c1C2=O (stereo not given in full)	nt	nt	nt	-11.0	nt	nt
COc1ccc2c(C=O)c[nH]c2c1	0.5	11.2	-2.7	-0.6	nt	nt
CC1(C)Cc2nc3oc4c(=S)nc[nH]c4c3cc2CO1	18.7*	-53.4	3.7	0.8	10.9*	11.9*
COc1ccc2[nH]c(=O)c(COC(=O)c3cccs3)cc2c1	32.7*	-17.9	-1.8	3.3	16.1*	26.5*
Cc1ccccc1CN1CCCCC(NC(=O)C2CCC2)C1=O (stereo not given)	nt	nt	nt	3.4	nt	nt
COC(=O)[C@H]1C[C@@]2(n3ccc4ccccc43)c3ccccc3N[C@H]2N1	nt	nt	nt	0.9	nt	nt
CNC(=O)c1c[nH]c2ccc(S(=O)(=O)Nc3ccccc3F)cc2c1=O	12.0*	-3.2	0.1	-1.6	22.7*	25.2*
COc1cccc(OC[C@@H](O)CN2CCC(C(O)(c3ccccc3)c3ccccc3)CC2)c1	nt	nt	nt	-6.0	nt	nt
CSc1cc(-c2ccccc2)n(Cc2c(Cl)cccc2Cl)c(=O)c1C#N	-0.8	11.5	-1.6	13.4	nt	nt
COC(=O)Nc1nc(-c2ccccc2)c(C(=O)c2ccccc2)s1	20.1*	23.4	0.0	19.1	19.4*	19.4*	PG9 bind DR=>67.1;PGV04 binding DR=i;PG126 binding DR=i
O=C(O)Cn1c2c(c3ccccc31)CSc1ccc(Cl)cc1-2	16.6*	-29.0	8.4	9.2	10.2*	13.7*
CCCCOCCCNC(=O)C[C@H]1C[C@@]2(C(=O)OC)C(=C[C@H](C(C)C)O[C@@H]2C2CC2)N(CCc2ccc(OC)c(OC)c2)C1=O	nt	nt	nt	7.7	nt	nt
COc1ccc(C2C(C(=O)c3ccc(C)o3)=C(O)C(=O)N2Cc2ccco2)cc1OC (stereo not given)	-0.8	-27.2	8.0	-1.4	nt	nt
SMILES	PG9 Ab binder	NR2E3 ag-1	NR2E3 ag-2	NR1D1 modulator	PG9 bind confirm	PGV04 Ab binding	others
COC(=O)c1ccc(CNC(=O)COC(=O)c2ccc(N(C)C)cc2)cc1	26.2*	-12.0	-4.8	13.0	23.8*	39.0*
CC(C)c1ccc(OCC(=O)NC(=S)Nc2ccc3c4c(cccc24)CC3)cc1	11.1*	-4.5	6.0	7.5	10.6*	11.6*
COC(=O)[C@]12C[C@H](CC(=O)NCc3ccc(C)o3)C(=O)N(Cc3ccco3)C1=C[C@H](COCc1ccccc1)O[C@@H]2C	nt	nt	nt	-3.8	nt	nt
CC(=O)c1ccc(NC(=O)CSc2ccc(-c3ccc4c(c3)OCO4)nn2)cc1	10.2*	-8.1	-30.5	13.7	15.4*	29.1*
COC(=O)c1ccc2ccn(CC(=O)NC3CCCCC3)c2c1	16.1*	-18.6	0.7	7.8	19.6*	31.6*
COc1ccc(/C=C/C(Cc2cccc(C(C)=O)c2)c2ccc(C)cc2)cc1 (stereo not given)	nt	nt	nt	3.3	nt	nt
CN(C(=O)CSc1nnc(Cc2ccccc2F)n1N)C1CCCCC1	0.9	-11.5	nt	-0.7	nt	nt
NS(=O)(=O)c1c(Sc2ccccc2C(=O)O)ccc2ccccc12	14.8*	-106.4	18.2	-3.5	15.0*	20.2*
COc1ccccc1N1CCCSC1=Nc1ccccc1	0.1	-18.2	nt	-1.6	nt	nt
COc1ccc(-c2cn3nc(SCC(=O)NC4CCCCC4)ccc3n2)cc1	33.0*	-144.1	-1.0	-2.3	61.9*	75.2*
C=CCNC(=O)N1CCC(c2nc3ccc(Cl)cc3[nH]2)CC1	nt	nt	nt	-1.9	nt	nt
C=CCN1[C@H](CO)[C@H](c2ccccc2)[C@@H]1C#N	nt	nt	nt	-0.9	nt	nt
Cc1csc(NC(=O)c2ccc(COc3cccc(F)c3)o2)n1	nt	nt	nt	-2.4	nt	nt
Cc1ccc(C(=O)Nc2nnc(COc3ccccc3)s2)cc1	25.4*	-29.6	14.3	6.0	33.5*	39.1*
CCSc1nc(-c2ccccc2)c(C#N)c(=O)[nH]1	9.5*	-16.6	14.2	-2.3	14.6*	21.4*
COc1ccc(OC)c(C2C(C(=O)c3ccc(C)o3)=C(O)C(=O)N2c2cc(C)on2)c1 (stereo not given)	1.9	-7.8	3.5	-3.9	nt	nt
Cc1ccc(C2/C(=C(\O)c3ccc4c(c3)OCCO4)C(=O)C(=O)N2CC2CCCO2)cc1 (stereo not given)	9.7*	4.9	nt	7.6	19.7*	22.4*
CCCC(=O)Nc1nc(C)c(C(C)=O)s1	32.0*	-11.6	-0.6	-6.2	36.4*	48.9*
COc1ccc(CC(=O)Nc2ccc(N3CCN(c4ccc(OC)cc4)CC3)c(C#N)c2)cc1	9.1*	-14.8	1.9	8.2	17.5*	24.0*
CCc1c(C)nc2ccc(Br)cc2c1Cl	9.3*	-26.4	0.2	4.1	24.1*	25.8*
C=CCN1[C@H](CO)[C@H](c2ccc(Br)cc2)[C@@H]1C#N	nt	nt	nt	3.1	nt	nt
CCc1nnc2sc(-c3cc(-c4ccccc4)nc4ccccc34)nn12	8.6*	7.1	2.4	12.8	7.4	10.4*
